The species entered for one assay is Homo sapiens. In words: (§1) Inhibition of TNFalpha activated NF-kappaB dependent transactivation of HIV-1 LTR Luc in 5.1 cells. The format is cell-based. Put shortly:
(§2)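 A T cell line stably carrying HIV-1 LTR-driven luciferase was preincubated with increasing concentrations for 30 min, then stimulated with TNFα (2 ng/mL) for 6 h. Cells were lysed in Tris-phosphate buffer pH 7.8 with Triton X-100. Luciferase was read and normalized to Bradford protein (RLU/µg) after subtracting lysis-buffer background. Results are fold induction over untreated cells, with at least three repeats.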

For assay [1], the system named is Human immunodeficiency virus 1. In words: Inhibition of VSV-pseudotyped HIV1 replication in Jurkat T cells. The format is functional, organism-based. Put shortly:
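Jurkat T cells (10^6/mL) pretreated 30 min with increasing concentrations before infection with VSV-pseudotyped pNL4-3.Luc.R-E- virus (Env-, Vpr-; stock made in 293T cells), 200 ng HIV-1 gag p24 per culture. After 24 h the cells were washed twice in PBS and luciferase activity in the lysates was read as % of infected untreated cells. Mean ± SD of three independent experiments.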

In assay [2] the test system is Monocyte. In words: Inhibition of IL1-beta production in LPS-stimulated human primary monocytes by ELISA. The format is functional. Put shortly:
(§3)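 Primary monocytes from healthy donors were seeded at (1-2) × 10^6 cells/well at 37 °C/5% CO2. Nonadherent cells were removed and the medium replaced with RPMI-1640 plus 1% human serum. Cells were preincubated with increasing compound concentrations for 30 min, then stimulated with LPS (10 ng/mL) for 24 h. Supernatants were cleared at 10000g for 10 min. Cytokines were measured by ELISA and PGE2 by EIA.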

Assay [3] concerns Monocyte. In words: Inhibition of TNFalpha production in LPS-stimulated human primary monocytes by ELISA. The format is functional. Put shortly:
as §3

For assay [4], the system named is Monocyte. In words: Inhibition of IL6 production in LPS-stimulated human primary monocytes by ELISA. The format is functional. Put shortly: as §3
Assay [5] deals with Monocyte. In words: Inhibition of IL8 production in LPS-stimulated human primary monocytes by ELISA. Format: functional.
The test system of assay [6] is Monocyte. In words: Inhibition of PGE2 production in LPS-stimulated human primary monocytes by ELISA. Format: functional. The method in brief:
as §3

Assay [7] is described as follows: as §1. Particulars: Homo sapiens. The format is cell-based. The method in brief: as §2

The results in this text go back to ChEMBL document CHEMBL1142109, “Arzanol, an anti-inflammatory and anti-HIV-1 phloroglucinol alpha-Pyrone from Helichrysum italicum ssp. microphyllum” (J Nat Prod, 2007).

pIC50: −log10 of the molar value. The source made the active and inactive calls. The rule behind the calls is not given here.

Consider `C=C(CO)[C@@H]1Cc2cc(C(C)=O)ccc2O1`, for which the result in the assay filed under Homo sapiens was inactive. On to `C=C(CO)[C@H]1Oc2ccc(C(C)=O)cc2[C@H]1OC(C)=O`, for which the result in the assay listed under Homo sapiens was inactive. With `C=C(COC(C)=O)[C@@H]1Cc2cc(C(C)=O)ccc2O1`, the result in the assay listed under Homo sapiens was inactive. In the case of `C=C(COC(C)=O)[C@H]1Oc2ccc(C(C)=O)cc2[C@H]1OC(C)=O`, the result in the assay filed under Homo sapiens was inactive. As to `CCC(C)C(=O)C(C)c1oc(=O)c(C)c(O)c1C` (stereo not drawn), in the assay listed under Homo sapiens, the outcome was inactive.

`CCc1oc(=O)c(Cc2c(O)c(CC=C(C)C)c(O)c(C(C)=O)c2O)c(O)c1C` [ARZANOL]: the Activity result in assay [1] was “Dose-dependent effect”. Besides, the pIC50 in the assay with Monocyte [2] is 5.25; in the assay with Monocyte [3], 5.04; with Monocyte [4] it was 4.88; in the assay with Monocyte [5], 4.66; in the assay with Monocyte [6] it was 4.73; in assay [7], 5.30. Consider `CCc1oc(=O)c(Cc2c(O)c(C)c(CC)oc2=O)c(O)c1C` [HELIPYRONE], for which the negative-log IC50 (pIC50) in assay [7] was 5.06.
